# DENV2 CPE rescue = protects cells from dengue virus 2 cytopathic effect. DENV2-infected cells, cytopathic effect rescue, plate reader. CPE inhibition, % at 9.99 µM. hit rate 1.7% among 350,000; in the data active means CPE inhibition above about 20%, passing the limit was not always enough; inconclusive means no clear call, values can overlap the other calls; tested in BHK-21 cells
# S100A4 MyoIIA = blocks human S100A4 binding to myosin IIA peptide | P26447 | S100A4/TAMRA-MyoIIA peptide fluorescence polarization | inhibition, % at 10.7 µM | hit rate 0.14% among 360,000;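 active means mean inhibition of at least 70% across replicates, with every replicate also reaching that level; inconclusive means mean inhibition reaches 70% but some replicates fall short; inactive means mean inhibition below 70%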
# Target sequence (P26447 whole entry, looked up): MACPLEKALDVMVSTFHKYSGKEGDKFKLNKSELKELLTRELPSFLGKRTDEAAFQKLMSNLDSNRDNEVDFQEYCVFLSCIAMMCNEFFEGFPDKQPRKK
#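 incubation = readout 5 min after mixing, signal stable up to 60 min | system = S100A4 monomer protein | buffer or medium = HEPES pH 7.2 with CaCl2, KCl, NaCl, DTT, Triton | benchmarks = neutral control DMSO, positive control TFP | also added = fluorescent myosin IIA peptide, 5 nM | compound dosing = one concentration per compound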
# SIRT5 inh = sirtuin-5 (human) deacylase inhibition; Q9NXA8; Purified SirT5, succinyl-peptide AMC, trypsin-coupled fluorescence; inhibition, % at 15 µM; hit rate 1.1% among 330,000; AID 652115; in the data active means inhibition above about 15%; inconclusive means no clear call, values can overlap the other calls
# Target sequence (Q9NXA8 whole entry, looked up): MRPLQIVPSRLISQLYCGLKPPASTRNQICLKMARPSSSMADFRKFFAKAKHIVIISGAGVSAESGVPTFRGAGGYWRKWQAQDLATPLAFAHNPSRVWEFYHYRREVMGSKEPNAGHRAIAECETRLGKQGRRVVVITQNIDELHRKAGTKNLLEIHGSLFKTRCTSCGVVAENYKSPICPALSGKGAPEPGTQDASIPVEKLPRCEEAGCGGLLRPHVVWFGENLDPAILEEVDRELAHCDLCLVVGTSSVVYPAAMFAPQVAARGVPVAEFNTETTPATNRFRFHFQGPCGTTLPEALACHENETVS
# AF4-AF9 inh = blocks AF4 peptide binding to human AF9. AlphaScreen, biotin-AF4 peptide binding to FLAG-AF9. hit rate 0.47% among 350,000. AID 651704. inhibition, % at 10 µM;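 active means every replicate reaching a set inhibition limit, whatever the replicate mean, cut at about 25% in these data; inconclusive means mean inhibition reaches that limit but some replicates miss it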
# CaV13 ICDI inh = Disruptors of the CACNA1D IQ motif to Ca2+-dependent inactivation inhibitor domain association, primary screening, Förster resonance energy transfer in intact living … | hit rate 0.098% among 340,000 | HEK cells, CFP/YFP FRET ICDI-IQ, plate reader, 10 min; percent FRET-ratio fall versus neutral wells | inhibition, % at 12.3 µM;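 active means mean replicate inhibition of at least 30% and at least 1% of replicates passing that level; inconclusive means only one of the two criteria is met; inactive means neither criterion is met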
# A number is an active result; i = inactive; ? = inconclusive; nt = not tested or not shown; + = active, no number; ! = a repeat was not active. Only some compounds are listed: those with a hit (about 2.7% of all), similar ones and a draw of the others.
SMILES,DENV2 CPE rescue,S100A4 MyoIIA,SIRT5 inh,AF4-AF9 inh,CaV13 ICDI inh
O=C(O)Cc1ccc(N=Nc2c(O)c(C(=O)O)cc3ccccc23)cc1,i,i,30.8,i,i
Nc1nnc(SCC(=O)Nc2ccc(Cl)c(C(=O)O)c2)s1,i,i,17,i,i
CN(C)C(=O)[C@@H]1[C@@H](CO)[C@@H]2Cn3c(ccc(-c4ccccc4)c3=O)[C@H]1N2C(=O)C1CCCC1,i,i,i,i,nt
COc1ccc(S(=O)(=O)N(C)C[C@H]2Oc3ccc(NC(=O)CCN4CCOCC4)cc3CC(=O)N([C@H](C)CO)C[C@@H]2C)cc1,i,i,i,i,nt
CCN(CC)CCOc1ccc(/C(=C(\Cl)c2ccccc2)c2ccccc2)cc1,?,i,i,32,i
C[C@H]1CN([C@@H](C)CO)C(=O)c2cc(NC(=O)Cc3ccccc3)ccc2O[C@@H]1CN(C)Cc1ccc(Oc2ccccc2)cc1,i,i,17,i,nt
O=C(NC1CCCC1)N1CCCCN2[C@@H](CO)[C@H](c3ccc(/C=C/c4ccccc4)cc3)[C@@H]2C1,i,i,i,i,nt
C[C@H](CO)N1C[C@H](C)[C@@H](CN(C)CC2CCCCC2)Oc2ccc(NC(=O)C3CCCCC3)cc2C1=O,23.2,i,i,i,nt
Cc1ccc(S(=O)(=O)N(C)C[C@H]2OCCCC[C@@H](C)Oc3ccc(NS(=O)(=O)c4c(C)noc4C)cc3C(=O)N([C@@H](C)CO)C[C@H]2C)cc1,i,94,i,i,nt
Cc1cc(C)cc(Cn2cc(CN3CC(N4CCN(CCO)CC4)CS3(=O)=O)nn2)c1 (configuration not stated),i,i,29,i,i
CO[C@@H]1CN(C)C(=O)c2ccc(NS(C)(=O)=O)cc2OC[C@H](C)N(Cc2cccnc2)C[C@@H]1C,26,i,i,i,nt
COCC(=O)Nc1ccc2c(c1)OC[C@H](C)N(Cc1cccc(F)c1)C[C@@H](C)[C@H](OC)CN(C)C2=O,i,i,i,i,nt
O=C(Nc1cccc(F)c1)N1[C@@H]2CNC[C@H]1C2c1ccc(-c2cccc(F)c2)cc1 (some centres not stated),i,i,i,i,nt
Cc1ccc(S(=O)(=O)N(C)C[C@H]2OCCCC[C@H](C)Oc3ccc(NS(=O)(=O)c4c(C)noc4C)cc3C(=O)N([C@H](C)CO)C[C@H]2C)cc1,i,i,i,i,nt
CC1CCC2(CC1)NC(=O)N(CC(=O)Nc1ccc(N3CCOCC3)cc1)C2=O (configuration not stated),i,i,i,i,i
CNC[C@H]1Oc2ccc(NC(=O)Nc3ccc(F)cc3)cc2CC(=O)N([C@H](C)CO)C[C@@H]1C,i,i,36,i,nt
O=C(C[C@H]1CC[C@H]2[C@@H](COC[C@H](O)CN2S(=O)(=O)c2ccccc2)O1)NCC1CCCCC1,i,i,i,33,nt
COc1cccc(S(=O)(=O)N(C)C[C@@H]2Oc3ncc(C#CCN(C)C)cc3C(=O)N([C@@H](C)CO)C[C@H]2C)c1,i,i,i,i,nt
N#C[C@@H]1[C@H](c2ccc(C#Cc3ccccc3F)cc2)[C@H](CO)N1C(=O)C1CCOCC1,i,i,i,i,nt
Cc1ccc(S(=O)(=O)Nc2cccc3c2O[C@H](CN(C)C(=O)Nc2c(C)noc2C)[C@@H](C)CN([C@H](C)CO)C3=O)cc1,i,i,i,i,nt
Cc1ccc(C)c(N2CCN(CCCNC(=O)CCC(=O)N3CCOc4ccc(Cl)cc43)CC2)c1,i,i,i,i,i
Cc1noc(C)c1NC(=O)N(C)C[C@@H]1Oc2ccc(NC(=O)c3ccncc3)cc2C(=O)N([C@H](C)CO)C[C@H]1C,i,i,i,i,nt
Cc1noc(C)c1NC(=O)N(C)C[C@H]1Oc2ccc(NC(=O)Cc3ccccc3)cc2CC(=O)N([C@@H](C)CO)C[C@H]1C,54,nt,i,i,nt
Cc1noc(C)c1S(=O)(=O)Nc1ccc2c(c1)CC(=O)N([C@@H](C)CO)C[C@H](C)[C@H](CN(C)Cc1ccccc1)O2,i,i,i,i,nt
COc1ccc(S(=O)(=O)Nc2ccc3c(c2)CC(=O)N([C@H](C)CO)C[C@H](C)[C@H](CN(C)C(=O)NC(C)C)O3)cc1,64.4,i,i,i,nt
SMILES,DENV2 CPE rescue,S100A4 MyoIIA,SIRT5 inh,AF4-AF9 inh,CaV13 ICDI inh
C[C@@H]1CN([C@@H](C)CO)C(=O)c2cc(NC(=O)Nc3ccc(F)cc3)ccc2O[C@@H]1CN(C)C(=O)Nc1ccc2c(c1)OCO2,i,i,i,i,nt
CN(C)CC(=O)N1[C@H](CO)[C@@H](c2ccc(C#CC3CCCCC3)cc2)[C@@H]1C#N,i,i,i,i,nt
Cc1ccc(S(=O)(=O)N2[C@@H]3CNC[C@H]2C3c2ccc(-c3cccc(F)c3)cc2)cc1 (some centres not stated),i,i,i,i,nt
CN1CCN(C2CCN(c3ccc(Nc4nnc(Cl)c(Nc5ccccc5S(C)(=O)=O)n4)c(OC(CF)CF)c3)CC2)CC1,37,i,nt,nt,i
CC(C)OC(=O)CCCNc1ccc([N+](=O)[O-])cc1[N+](=O)[O-],53,i,i,i,i
COC(=O)C[C@H]1CC[C@H]2[C@@H](COC[C@@H](O)CN2C(=O)Nc2ccccc2OC)O1,i,i,i,i,nt
Cc1noc(C)c1S(=O)(=O)Nc1ccc2c(c1)C(=O)N([C@@H](C)CO)C[C@H](C)[C@H](CN(C)S(=O)(=O)c1cccs1)OCCCC[C@H](C)O2,i,nt,nt,nt,nt
CC(C)C[C@H](NC(=O)C1CCN(C(=O)[C@H](Cc2ccccc2)NC(=O)OC(C)(C)C)CC1)C(=O)O,i,i,22.4,i,i
Cc1ccc(S(=O)(=O)N(C)C[C@@H]2OCCCC[C@H](C)Oc3ccc(NS(=O)(=O)c4ccc(Cl)cc4)cc3C(=O)N([C@@H](C)CO)C[C@H]2C)cc1,i,i,22,i,nt
C[C@@H]1CN([C@@H](C)CO)C(=O)c2cc(NC(=O)Cc3cn(C)c4ccccc34)ccc2O[C@@H]1CN(C)Cc1ccc(Oc2ccccc2)cc1,?,i,19,i,nt
COc1ccc(S(=O)(=O)Nc2ccc3c(c2)C(=O)N([C@H](C)CO)C[C@H](C)[C@H](CN(C)S(=O)(=O)c2cccs2)OCCCC[C@H](C)O3)cc1,i,i,18,i,nt
O=[N+]([O-])c1cccc(COc2ccccc2CN2CCCC2)c1,58.0,i,i,i,i
Cc1ccc(CN2C(=O)N/C(=C\c3ccc(-c4ccc(C(=O)O)cc4C)o3)C2=O)cc1,i,i,i,i,i
CCCCN(C(=O)COC(=O)c1ccc(C)s1)c1c(N)n(CCC)c(=O)[nH]c1=O,i,i,i,i,i
CCCNC(=O)N1[C@@H]2CNC[C@H]1C2c1ccc(-c2cccc(C#N)c2)cc1 (some centres not stated),21!,i,i,i,nt
C[C@H]1CN([C@@H](C)CO)C(=O)c2cccc(NS(=O)(=O)c3cn(C)cn3)c2O[C@@H]1CN(C)Cc1ccc(C(=O)O)cc1,i,i,i,i,nt
CN(C(=O)Nc1ccc(F)cc1)[C@H]1C[C@H]2c3[nH]c4ccccc4c3CCN2C(=O)[C@H]1CO,43.9,i,i,i,i
COc1ccccc1-c1ccc(C2[C@H]3CNC[C@@H]2N3S(=O)(=O)c2ccccc2OC)cc1 (some centres not stated),i,i,i,i,nt
Oc1ccc(CN2CCN(c3ccccc3)CC2)c2cccnc12,nt,i,nt,nt,nt
COc1ccccc1/C=N/NC(=O)COCC(=O)N/N=C/c1ccccc1OC,i,i,19,i,i
C[C@@H]1CN([C@H](C)CO)C(=O)c2cc(C#CC3CCCC3)cnc2O[C@@H]1CN(C)S(=O)(=O)c1cccc(F)c1,i,i,i,i,nt
C[C@@H]1CN([C@@H](C)CO)C(=O)c2cc(NC(=O)CCC(F)(F)F)ccc2O[C@@H](C)CCCCO[C@H]1CN(C)Cc1ccncc1,i,i,i,i,nt
COc1ccc(-c2oc3ccccc3c2C#Cc2cncn2C)cc1,70,i,i,i,i
